Laboratory results as given in ChEMBL document CHEMBL1148485, “Synthesis and biological evaluation of new selective cytotoxic cyclolignans derived from podophyllotoxin” (J Med Chem, 2004).

Key:
HeLa [1] = assay: Effect on cell cycle evaluated as proportion of cells in sub-G1 phase (apoptic cells)of the cell cycle at 10E-8 M for 48 hr in HeLa cells; format: functional, Homo sapiens
Method in brief: (§1)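 HeLa cells were grown in DMEM with 10% heat-inactivated FCS and 2 mM L-glutamine at 37 °C in 5% CO2. They were exposed to 10^-6 to 10^-8 M for 24, 48 or 72 h. Then (3-5)×10^5 cells were fixed overnight in 70% ethanol at 4 °C, PBS-washed, and given 1 mg/mL RNase A plus 20 µg/mL propidium iodide for 1 h at room temperature. DNA content was read by flow cytometry. Sub-G1 (hypodiploid) % counted as apoptotic. Untreated controls were run in parallel. Representative of three independent experiments.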

HeLa [2] = assay: Effect on cell cycle evaluated as proportion of cells in G2/M phase of the cell cycle at 10E-7 M for 48 hr in HeLa cells; format: functional, Homo sapiens; method in brief: as §1
HeLa [3] = assay: Effect on cell cycle evaluated as proportion of cells in G0/G1 phase of the cell cycle at 10E-8 M for 48 hr in HeLa cells; format: functional, Homo sapiens; method in brief: as §1
HeLa [4] = assay: Effect on cell cycle evaluated as proportion of cells in S phase of the cell cycle at 10E-7 M for 72 hr in HeLa cells; format: functional, Homo sapiens; method in brief: as §1
HeLa [5] = assay: Effect on cell cycle evaluated as proportion of cells in sub-G1 phase (apoptic cells) of the cell cycle at 10E-7 M for 24 hr in HeLa cells; format: functional, Homo sapiens; method in brief: as §1
HeLa [6] = assay: Effect on cell cycle evaluated as proportion of cells in G0/G1 phase of the cell cycle at 10E-6 M for 24 hr in HeLa cells; format: functional, Homo sapiens; method in brief: as §1
HeLa [7] = assay: Effect on cell cycle evaluated as proportion of cells in sub-G1 phase(apoptic cells) of the cell cycle at 10E-8 M for 72 hr in HeLa cells; format: functional, Homo sapiens; method in brief: as §1
HeLa [8] = assay: Effect on cell cycle evaluated as proportion of cells in S phase of the cell cycleG2/M at 10E-8 M for 72 hr in HeLa cells; format: functional, Homo sapiens; method in brief: as §1
HeLa [9] = assay: Effect on cell cycle evaluated as proportion of cells in S phase of the cell cycle at 10E-7 M for 48 hr in HeLa cells; format: functional, Homo sapiens; method in brief: as §1
HeLa [10] = assay: Effect on cell cycle evaluated as proportion of cells in G2/M phase of the cell cycle at 10E-8 M for 48 hr in HeLa cells; format: functional, Homo sapiens; method in brief: as §1
HeLa [11] = assay: Effect on cell cycle evaluated as proportion of cells in G2/M phase of the cell cycle at 10E-6 M for 24 hr in HeLa cells; format: functional, Homo sapiens; method in brief: as §1
HeLa [12] = assay: Effect on cell cycle evaluated as proportion of cells in sub-G1 (apoptic cells) phase of the cell cycle at 10E-6 M for 48 hr in HeLa cells; format: functional, Homo sapiens; method in brief: as §1
HeLa [13] = assay: Effect on cell cycle evaluated as proportion of cells in G0/G1 phase of the cell cycle at 10E-6 M for 48 hr in HeLa cells; format: functional, Homo sapiens; method in brief: as §1
HeLa [14] = assay: Effect on cell cycle evaluated as proportion of cells in sub-G1 phase of the cell cycle at 10E-7 M for 48 hr in HeLa cells; format: functional, Homo sapiens; method in brief: as §1
HeLa [15] = assay: Effect on cell cycle evaluated as proportion of cells in S phase of the cell cycle at 10E-6 M for 24 hr in HeLa cells; format: functional, Homo sapiens; method in brief: as §1
[16] = Selectivity index is the ratio of IC50 of P-388 cell line to that of HT-29; format: functional
HeLa [17] = assay: Effect on cell cycle evaluated as proportion of cells in G0/G1 phase of the cell cycle at 10E-8 M for 72 hr in HeLa cells; format: functional, Homo sapiens; method in brief: as §1
HeLa [18] = assay: Effect on cell cycle evaluated as proportion of cells in S phase of the cell cycle at 10E-6 M for 48 hr in HeLa cells; format: functional, Homo sapiens; method in brief: as §1
HeLa [19] = assay: Effect on cell cycle evaluated as proportion of cells in S phase of the cell cycle at 10E-6 M for 72 hr in HeLa cells; format: functional, Homo sapiens; method in brief: as §1
HeLa [20] = assay: Effect on cell cycle evaluated as proportion of cells in G0/G1 phase of the cell cycle at 10E-7 M for 48 hr in HeLa cells; format: functional, Homo sapiens; method in brief: as §1
HeLa [21] = assay: Effect on cell cycle evaluated as proportion of cells in sub-G1 (apoptic cells) phase of the cell cycle at 10E-7 M for 72 hr in HeLa cells; format: functional, Homo sapiens; method in brief: as §1
HeLa [22] = assay: Effect on cell cycle evaluated as proportion of cells in G0/G1 phase of the cell cycle at 10E-7 M for 24 hr in HeLa cells; format: functional, Homo sapiens; method in brief: as §1
HeLa [23] = assay: Effect on cell cycle evaluated as proportion of cells in G0/G1 phase of the cell cycle at 10E-7 M for 72 hr in HeLa cells; format: functional, Homo sapiens; method in brief: as §1
HeLa [24] = assay: Effect on cell cycle evaluated as proportion of cells in S phase of the cell cycle at 10E-8 M for 48 hr in HeLa cells; format: functional, Homo sapiens; method in brief: as §1
HeLa [25] = assay: Effect on cell cycle evaluated as proportion of cells in sub-G1 phase (apoptic cells )of the cell cycle at 10E-8 M for 24 hr in HeLa cells; format: functional, Homo sapiens; method in brief: as §1
HT-29 = assay: In vitro cytotoxicity against HT-29 (human colon carcinoma) cell line.; format: functional, cell-based; settings: Homo sapiens, HT-29
HeLa [26] = assay: Effect on cell cycle evaluated as proportion of cells in G2/M phase of the cell cycle at 10E-7 M for 24 hr in HeLa cells; format: functional, Homo sapiens; method in brief: as §1
HeLa [27] = assay: Effect on cell cycle evaluated as proportion of cells in sub-G1 phase (apoptic cells) of the cell cycle at 10E-6 M for 24 hr in HeLa cells; format: functional, Homo sapiens; method in brief: as §1
HeLa [28] = assay: Effect on cell cycle evaluated as proportion of cells in G2/M phase of the cell cycle at 10E-8 M for 24 hr in HeLa cells; format: functional, Homo sapiens; method in brief: as §1
HeLa [29] = assay: Effect on cell cycle evaluated as proportion of cells in G2/M phase of the cell cycle at 10E-6 M for 72 hr in HeLa cells; format: functional, Homo sapiens; method in brief: as §1
HeLa [30] = assay: Effect on cell cycle evaluated as proportion of cells in S phase of the cell cycle at 10E-8 M for 24 hr in HeLa cells; format: functional, Homo sapiens; method in brief: as §1
HeLa [31] = assay: Effect on cell cycle evaluated as proportion of cells in S phase of the cell cycle at 10E-8 M for 72 hr in HeLa cells; format: functional, Homo sapiens; method in brief: as §1
HeLa [32] = assay: Effect on cell cycle evaluated as proportion of cells in S phase of the cell cycle at 10E-7 M for 24 hr in HeLa cells; format: functional, Homo sapiens; method in brief: as §1
HeLa [33] = assay: Effect on cell cycle evaluated as proportion of cells in G2/M phase of the cell cycle at 10E-7 M for 72 hr in HeLa cells; format: functional, Homo sapiens; method in brief: as §1
HeLa [34] = assay: Effect on cell cycle evaluated as proportion of cells in G2/M phase of the cell cycle at 10E-6 M for 48 hr in HeLa cells; format: functional, Homo sapiens; method in brief: as §1
HeLa [35] = assay: Effect on cell cycle evaluated as proportion of cells in G0/G1 phase of the cell cycle at 10E-8 M for 24 hr in HeLa cells; format: functional, Homo sapiens; method in brief: as §1
HeLa [36] = assay: Effect on cell cycle evaluated as proportion of cells in G0/G1 phase of the cell cycle at 10E-6 M for 72 hr in HeLa cells; format: functional, Homo sapiens; method in brief: as §1
HeLa [37] = assay: Effect on cell cycle evaluated as proportion of cells in sub-G1 (apoptic cells) phase of the cell cycle at 10E-6 M for 72 hr in HeLa cells; format: functional, Homo sapiens; method in brief: as §1

COc1cc([C@@H]2c3cc4c(cc3[C@H](O)[C@H]3COC(=O)[C@H]23)OCO4)cc(OC)c1OC [PODOFILOX]
Activity (HeLa [1]): 68.4%
Activity (HeLa [2]): 19.5%
Activity (HeLa [3]): 16.1%
Activity (HeLa [4]): 2.5%
Activity (HeLa [5]): 1.6%
Activity (HeLa [6]): 2.2%
Activity (HeLa [7]): 81.8%
Activity (HeLa [8]): 0.2%
Activity (HeLa [9]): 10.5%
Activity (HeLa [10]): 5.8%
Activity (HeLa [11]): 92.1%
Activity (HeLa [12]): 62.3%
Activity (HeLa [13]): 9.7%
Activity (HeLa [14]): 59%
Activity (HeLa [15]): 4.2%
Selectivity index [16]: 0.5
Activity (HeLa [17]): 13.9%
Activity (HeLa [18]): 10%
Activity (HeLa [19]): 3.4%
Activity (HeLa [20]): 11%
Activity (HeLa [21]): 88.1%
Activity (HeLa [22]): 2.2%
Activity (HeLa [23]): 9.2%
Activity (HeLa [24]): 9.7%
Activity (HeLa [25]): 1.4%
IC50 (HT-29): 24 nM
Activity (HeLa [26]): 91.7%
Activity (HeLa [27]): 1.5%
Activity (HeLa [28]): 71.7%
Activity (HeLa [29]): 0.2%
Activity (HeLa [30]): 4.3%
Activity (HeLa [31]): 4.1%
Activity (HeLa [32]): 4.5%
Activity (HeLa [33]): 0.2%
Activity (HeLa [34]): 18%
Activity (HeLa [35]): 22.6%
Activity (HeLa [36]): 7.1%
Activity (HeLa [37]): 89.3%
